EC50, MCC and CC50 data for 3 compounds are collected here from ChEMBL document CHEMBL1255569, “Synthesis of ester prodrugs of 9-(S)-[3-hydroxy-2-(phosphonomethoxy)propyl]-2,6-diaminopurine (HPMPDAP) as anti-poxvirus agents” (J Med Chem, 2010).

Broadly, the EC50 is the midpoint of the concentration-response curve. The term CC50 denotes the concentration giving 50% cytotoxicity.

For data set [1], the system named is Human alphaherpesvirus 1. As to the kind of experiment: Antiviral activity against HSV1 KOS infected in HEL assessed as reduction in virus-induce cytopathicity. It is filed as functional, organism-based. To be noted: Human alphaherpesvirus 1, KOS. Background: Cytopathic effects are the visible damage that an infection or toxin causes in cultured cells.
A short description of data set [2]: Cytotoxicity against HEL assessed as change in cell morphology. It is filed as cell-based. To be noted: human, HEL cells. Summed up: (§1)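 Microscopic inspection of cultures exposed to test compounds. MCC is the minimum compound concentration causing a microscopically detectable alteration of cell morphology.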
For data set [3], the system named is Human alphaherpesvirus 1. As to the kind of experiment: Antiviral activity against acyclovir-resistant HSV1 KOS infected in HEL assessed as reduction in virus-induce cytopathicity. It is filed as functional, organism-based. Particulars: Human alphaherpesvirus 1, KOS.
Data set [4] deals with Human alphaherpesvirus 3. As to the kind of experiment: Antiviral activity against acyclovir-resistant VZV OKA infected in HEL assessed as reduction in virus-induce cytopathicity. To be noted: Human alphaherpesvirus 3, OKA.
In data set [5] the test system is Human betaherpesvirus 5. As to the kind of experiment: Antiviral activity against Human cytomegalovirus Davis infected in HEL assessed as reduction in virus-induce cytopathicity. The data set is classed as functional, organism-based. To be noted: Human betaherpesvirus 5, Davis.
Data set [6] concerns Human betaherpesvirus 5. As to the kind of experiment: Antiviral activity against Human cytomegalovirus AD169 infected in HEL assessed as reduction in virus-induce cytopathicity. It is filed as functional, organism-based. Particulars: Human betaherpesvirus 5, AD169.
In a further data set the test system is Human betaherpesvirus 6. The data set is described as follows: Antiviral activity against Human herpesvirus 6 infected in HEL assessed as reduction in virus-induce cytopathicity. The data set is classed as functional, organism-based.
The next data set deals with Vaccinia virus. As to the kind of experiment: Antiviral activity against Vaccinia virus infected in HEL assessed as reduction in virus-induce cytopathicity. It is filed as functional, organism-based. To be noted: Orthopoxvirus vaccinia.
The subject of data set [7] is Human alphaherpesvirus 3. As to the kind of experiment: Antiviral activity against acyclovir-resistant VZV 07/1 infected in HEL assessed as reduction in virus-induce cytopathicity. To be noted: Human alphaherpesvirus 3, 07/1.
Data set [8] can be described thus: Cytotoxicity against HEL. The data set is classed as cell-based. Particulars: human, HEL cells. The essentials: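 HEL cells were seeded at 5 × 10³ cells/well and allowed to proliferate for 24 h, then given medium with graded compound concentrations. After 3 days at 37 °C, cells were counted with a Coulter counter. CC50 (μM) is the concentration halving proliferation relative to untreated controls, estimated from plots of cell number (% of control) against concentration.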

The next data set deals with Human alphaherpesvirus 2. As to the kind of experiment: Antiviral activity against […] infected in HEL assessed as reduction in virus-induce cytopathicity. It is filed as functional, organism-based. Particulars: Human alphaherpesvirus 2, strain G.
A short description of data set [9]: Cytotoxicity against human HSB2 cells assessed as change in cell morphology. It is filed as cell-based, CCRF-HSB-2. Summed up: as §1

Bounds are passed on as bounds.

`CCCCCCCCCCCCCCCCOCCO[P@@]1(=O)CO[C@@H](Cn2cnc3c(N)nc(N)nc32)CO1`: the EC50 with Human alphaherpesvirus 1 [1] is 10 nM; in the data set with Human alphaherpesvirus 1 [3] it was 7 nM; in the data set with Human alphaherpesvirus 3 [4], 1.8 nM; in the data set on Human betaherpesvirus 5 [5], 5 nM; in the data set with Human betaherpesvirus 5 [6], 11 nM; in the data set on Human betaherpesvirus 6 it was over 44000 nM. Also, the EC50 was found to be 2.6 nM in the data set on Vaccinia virus, 0.18 nM in the data set with Human alphaherpesvirus 3 [7] and 8 nM with Human alphaherpesvirus 2. The MCC in [2] worked out at 35.2 µM; in data set [9] it was 0.5 µM. Also, half-maximal cytotoxicity in [8] (CC50) was put at 30000 nM.

As to `CCCCCCCCCCCCCCCCCCOCCOP(=O)(O)CO[C@H](CO)Cn1cnc2c(N)nc(N)nc21`, the EC50 with Human alphaherpesvirus 1 [1] is 0.8 nM; with Human alphaherpesvirus 1 [3], 0.85 nM; in the data set on Human alphaherpesvirus 3 [4] it was 1.3 nM; with Human betaherpesvirus 5 [5] it was 9.4 nM; with Human betaherpesvirus 5 [6], 41 nM; in the data set on Human betaherpesvirus 6 it was 34600 nM. The figures for the EC50 in the data set with Vaccinia virus, in the data set on Human alphaherpesvirus 3 [7] and with Human alphaherpesvirus 2 were 0.74 nM, 0.08 nM and 2.2 nM, respectively. For the same compound, the MCC was at least 6.3 µM in [2] and at least 39.3 µM in data set [9]. The CC50 in [8] amounted to 18800 nM.

For `Nc1nc(N)c2ncn(C[C@H]3COP(=O)(OCC(F)(F)F)CO3)c2n1` (stereo partly specified), the EC50 in the data set on Human alphaherpesvirus 1 [1] is 6570 nM; in the data set with Human alphaherpesvirus 1 [3], 4780 nM; in the data set with Human alphaherpesvirus 3 [4], 620 nM; with Human betaherpesvirus 5 [5], 24400 nM; in the data set on Human betaherpesvirus 5 [6] it was 19100 nM; in the data set on Human betaherpesvirus 6, 177000 nM. Also, the results for the EC50 with Vaccinia virus, in the data set with Human alphaherpesvirus 3 [7] and in the data set on Human alphaherpesvirus 2 were 2080 nM, 170 nM and 1910 nM, respectively. In addition, the MCC in data set [2] and in data set [9] was over 239 µM throughout. The compound also showed a CC50 in data set [8] of at least 219000 nM.
